Experimental data: ChEMBL document CHEMBL4028897 (J Med Chem, 2017)
Active and inactive are the calls of the source. No cut-off for these calls is given here.

How the values were obtained:
D(3) dopamine receptor [1] = molecular target: T1, D(3) dopamine receptor (Homo sapiens, UniProt P35462); assay: Displacement of [125I]ABN from human dopamine D3 receptor expressed in HEK293 cell membranes after 60 mins by scintillation counting method
D(2) dopamine receptor = D(2) dopamine receptor (Homo sapiens, UniProt P14416); assay: Displacement of [125I]ABN from human dopamine D2 long receptor expressed in HEK293 cell membranes after 60 mins by scintillation counting method
Chain of D(2) dopamine receptor (P14416 whole entry): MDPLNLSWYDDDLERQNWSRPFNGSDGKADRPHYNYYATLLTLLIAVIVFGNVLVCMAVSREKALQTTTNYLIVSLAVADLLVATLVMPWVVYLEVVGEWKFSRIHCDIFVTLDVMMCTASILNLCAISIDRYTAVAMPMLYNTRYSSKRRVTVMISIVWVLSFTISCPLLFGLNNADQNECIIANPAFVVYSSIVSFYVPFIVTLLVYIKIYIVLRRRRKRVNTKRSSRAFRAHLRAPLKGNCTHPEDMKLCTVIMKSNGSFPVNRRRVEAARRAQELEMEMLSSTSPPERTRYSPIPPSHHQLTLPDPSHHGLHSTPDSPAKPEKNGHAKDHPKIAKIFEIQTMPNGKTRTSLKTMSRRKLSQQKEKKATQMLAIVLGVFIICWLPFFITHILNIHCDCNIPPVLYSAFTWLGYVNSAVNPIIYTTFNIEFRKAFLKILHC
Outline: (§1)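 Nonspecific binding defined with 20 μM (+)-butaclamol. Inhibitor spanned 5 log units, two concentrations per decade, in triplicate. Stopped with ice-cold Tris/NaCl wash and glass-fiber filtration.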

Homo sapiens = organism: Homo sapiens; assay: Selectivity ratio of Ki for human dopamine D2 long receptor to Ki for human dopamine D3 receptor; outline: as §1
[2] = molecular target: T2, 5-hydroxytryptamine receptor 1A (Homo sapiens, UniProt P08908); assay: Displacement of [3H]8-OH-DPAT from human 5-HT1A receptor expressed in CHO-K1 cell membranes after 60 mins by scintillation counting method
T2 sequence (P08908 whole entry): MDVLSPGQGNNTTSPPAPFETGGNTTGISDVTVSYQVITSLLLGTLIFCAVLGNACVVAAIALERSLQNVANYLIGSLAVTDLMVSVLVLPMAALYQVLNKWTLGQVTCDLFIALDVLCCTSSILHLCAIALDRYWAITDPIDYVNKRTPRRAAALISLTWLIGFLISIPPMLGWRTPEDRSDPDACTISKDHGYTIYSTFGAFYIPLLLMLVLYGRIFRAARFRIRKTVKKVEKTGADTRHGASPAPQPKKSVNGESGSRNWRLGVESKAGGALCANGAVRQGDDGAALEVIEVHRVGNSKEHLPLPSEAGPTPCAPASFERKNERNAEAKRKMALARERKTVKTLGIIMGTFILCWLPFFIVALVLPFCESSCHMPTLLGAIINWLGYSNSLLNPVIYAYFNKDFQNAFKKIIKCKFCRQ
Outline: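 CHO-K1 membranes expressing human 5-HT1AR in 50 mM Tris-HCl, 10 mM MgSO4, 0.5 mM EDTA, 0.1% ascorbic acid, pH 7.4. […] Nonspecific binding with 10 μM metergoline. Competitor over 5 log units, two per decade, in triplicate. Ice-cold 10 mM Tris-HCl (pH 7.4) wash, glass-fiber filtration.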

[3] = molecular target: 5-hydroxytryptamine receptor 2A (Homo sapiens) (UniProt P28223); assay: Binding affinity to 5-HT2A receptor (unknown origin)
Chain of 5-hydroxytryptamine receptor 2A (Homo sapiens) (P28223 whole entry): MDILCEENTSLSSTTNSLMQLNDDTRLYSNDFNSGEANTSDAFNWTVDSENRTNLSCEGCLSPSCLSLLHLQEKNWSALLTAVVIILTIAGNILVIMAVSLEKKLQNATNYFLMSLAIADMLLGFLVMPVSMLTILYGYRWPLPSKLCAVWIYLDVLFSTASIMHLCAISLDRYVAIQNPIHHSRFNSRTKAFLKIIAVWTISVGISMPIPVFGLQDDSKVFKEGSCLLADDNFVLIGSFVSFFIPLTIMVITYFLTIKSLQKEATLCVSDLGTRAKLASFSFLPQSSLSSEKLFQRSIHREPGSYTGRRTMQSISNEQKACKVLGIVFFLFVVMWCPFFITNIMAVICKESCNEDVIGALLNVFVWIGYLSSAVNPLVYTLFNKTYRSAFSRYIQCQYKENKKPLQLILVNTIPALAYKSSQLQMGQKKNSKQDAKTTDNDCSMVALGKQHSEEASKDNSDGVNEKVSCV

[4] = molecular target: T3, 5-hydroxytryptamine receptor 2C (Homo sapiens) (UniProt P28335); assay: Binding affinity to 5-HT2C receptor (unknown origin)
T3 sequence (whole entry): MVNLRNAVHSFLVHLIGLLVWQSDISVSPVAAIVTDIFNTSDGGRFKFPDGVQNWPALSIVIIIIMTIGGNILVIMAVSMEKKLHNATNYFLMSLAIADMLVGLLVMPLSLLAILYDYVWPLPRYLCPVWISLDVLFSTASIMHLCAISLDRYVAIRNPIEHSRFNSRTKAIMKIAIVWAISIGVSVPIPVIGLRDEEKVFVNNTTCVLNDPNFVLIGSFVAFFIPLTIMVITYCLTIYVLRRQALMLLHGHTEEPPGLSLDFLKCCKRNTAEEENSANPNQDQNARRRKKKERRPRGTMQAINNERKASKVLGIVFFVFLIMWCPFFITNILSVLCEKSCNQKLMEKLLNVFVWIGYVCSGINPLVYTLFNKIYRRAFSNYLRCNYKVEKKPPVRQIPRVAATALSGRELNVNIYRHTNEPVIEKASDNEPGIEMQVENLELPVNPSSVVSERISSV

D(3) dopamine receptor [5] = molecular target: T1, D(3) dopamine receptor; assay: Agonist activity at human ProLink-tagged dopamine D3 receptor expressed in human U2OS cells assessed as induction of EA-tagged beta-arrestin binding at 10 times Ki after 90 mins by chemoluminescence assay; assay type: cell-based
D(3) dopamine receptor [6] = molecular target: T1, D(3) dopamine receptor; assay: Agonist activity at human dopamine D3 receptor expressed in human U2OS cells assessed as inhibition of forskolin-dependent stimulation of adenylyl cyclase at 10 times Ki; assay type: functional, cell-based
D(3) dopamine receptor [7] = molecular target: T1, D(3) dopamine receptor; assay: Partial agonist activity at human dopamine D3 receptor expressed in human U2OS cells assessed as inhibition of forskolin-dependent stimulation of adenylyl cyclase at 10 times Ki; assay type: functional, cell-based

T1 sequence (P35462 whole entry): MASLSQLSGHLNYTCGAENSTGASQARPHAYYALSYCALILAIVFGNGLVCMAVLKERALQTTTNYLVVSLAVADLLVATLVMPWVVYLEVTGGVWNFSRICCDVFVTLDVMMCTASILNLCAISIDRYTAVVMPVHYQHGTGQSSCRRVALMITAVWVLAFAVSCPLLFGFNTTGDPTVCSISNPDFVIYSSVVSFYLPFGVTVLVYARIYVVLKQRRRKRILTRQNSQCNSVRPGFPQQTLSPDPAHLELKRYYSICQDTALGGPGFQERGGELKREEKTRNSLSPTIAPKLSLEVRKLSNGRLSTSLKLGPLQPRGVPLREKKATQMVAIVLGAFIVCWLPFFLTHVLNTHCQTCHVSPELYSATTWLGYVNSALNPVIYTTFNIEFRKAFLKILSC

Compound | Ki (D(3) dopamine receptor [1]) [µM] | Ki (D(2) dopamine receptor) [µM] | Ratio Ki (Homo sapiens) | Ki [2] [µM] | Activity [3] | Activity [4] | Activity (D(3) dopamine receptor [5]) | Activity (D(3) dopamine receptor [6]) | Activity (D(3) dopamine receptor [7])
Cn1c(SCCCN2CCC3(CC2)CCN(c2ccc(F)cc2)CC3)nnc1-c1ccccc1 | 0.0256 | 9.79 | 383 | 0.587 | Active | Active | inactive | inactive | 
COc1ccccc1N1CCC2(CCN(CCCSc3nnc(-c4ccccc4)n3C)CC2)CC1 | 0.012 | 10.9 |  | 0.931 | Active | Active |  |  | Active
Cn1c(SCCCN2CCC3(CC2)CCN(c2cccc(C#N)c2)CC3)nnc1-c1ccccc1 | 0.438 | 57.1 | 130 |  |  |  |  |  | 
COc1ccccc1N1CCC2(CCN(CCCSc3nnc(-c4ccccc4)n3C)CC2)C1 | 0.0196 | 6.17 |  | 0.724 | Active | Active | inactive | inactive | 
Cn1c(SCCCN2CC3(CCN3c3ccc(F)cc3)C2)nnc1-c1ccccc1 | 18.2 | > 110 | > 6 |  |  |  |  |  | 
COc1ccccc1N1CCC12CN(CCCSc1nnc(-c3ccccc3)n1C)C2 | 4.79 | 115 | 24 |  |  |  |  |  | 
COc1ccccc1N1CCC2(CN(CCCSc3nnc(-c4ccccc4)n3C)C2)C1 | 0.192 | 60.2 | 313 |  |  |  |  |  | 
Cn1c(SCCCN2CCC3(CC2)CCN(c2cccc(Cl)c2Cl)CC3)nnc1-c1ccccc1 | 0.0824 | 7.5 | 91 |  |  |  |  |  | 
Cn1c(SCCCN2CCC3(CC2)CCN(c2ccccn2)CC3)nnc1-c1ccccc1 | 0.871 | 83.7 | 96.1 |  |  |  |  |  | 
COc1ccccc1N1CCC12CCN(CCCSc1nnc(-c3ccccc3)n1C)CC2 | 0.169 | 29.3 | 173 |  |  |  |  |  | 
COc1ccccc1N1CCN(CCCSc2nnc(-c3ccccc3)n2C)CC1 | 0.0065 | 0.26 |  | 0.00022 |  |  |  |  | 
COc1ccccc1N1CC2(CCN(CCCSc3nnc(-c4ccccc4)n3C)CC2)C1 | 0.235 | 37.6 | 160 |  |  |  |  |  | 
COc1ccccc1N1CC2(CN(CCCSc3nnc(-c4ccccc4)n3C)C2)C1 | 0.833 | 21.2 | 25.5 |  |  |  |  |  | 
COc1ccccc1N1CCC2(CCN(CCCSc3nnc(-c4ccccc4)n3C)C2)C1 (racemic) | 0.0242 | 6.37 | 264 |  |  |  | inactive | inactive | 
COc1ccc(N2CCC3(CCN(CCCSc4nnc(-c5ccccc5)n4C)CC3)CC2)cc1 | 0.0977 | 105 | 1070 |  |  |  |  |  | 
